{"source": "ChEMBL document CHEMBL5096186", "about": "“Design, Synthesis, and Biological Evaluation of Novel Pyrimido[4,5-b]indole Derivatives Against Gram-Negative Multidrug-Resistant Pathogens” (J Med Chem, 2021)", "key": {"Staphylococcus aureus": {"tested_on": "Staphylococcus aureus", "assay": "Antibacterial activity against methicillin-sensitive Staphylococcus aureus strains 15 1 to 4 assessed as reduction in bacterial growth incubated for 18 to 20 hrs by CLSI based microdilution method", "type": "functional", "conditions": "time 18-20 hrs", "summary_of_the_method": "(§1)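 Broth microdilution per CLSI. Compounds dissolved in DMSO (levofloxacin and meropenem in water) as 64 μg/mL stock, then serial twofold dilutions in broth giving 64 to 0.008 μg/mL. […] Clinical isolates tested as several strains per group; racemic GP-1 served as positive control; values given as MIC ranges.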"}, "[1]": {"tested_on": "Staphylococcus epidermidis", "assay": "Antibacterial activity against methicillin-sensitive Staphylococcus epidermidis strains 15 1 to 4 assessed as reduction in bacterial growth incubated for 18 to 20 hrs by CLSI based microdilution method", "type": "functional", "conditions": "time 18-20 hrs", "summary_of_the_method": "as §1"}, "Escherichia coli [2]": {"tested_on": "Escherichia coli", "assay": "Antibacterial activity against ESBL-producing Escherichia coli ATCC 35218 strains 15 1 to 3 assessed as reduction in bacterial growth incubated for 18 to 20 hrs by CLSI based microdilution method", "type": "functional", "conditions": "time 18-20 hrs", "summary_of_the_method": "(§2)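 CLSI broth microdilution. Compounds in DMSO (levofloxacin and meropenem in water), serial twofold dilutions in broth, 64 to 0.008 μg/mL. […] Results reported as MIC ranges across strains.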"}, "Escherichia coli [3]": {"tested_on": "Escherichia coli", "assay": "Antibacterial activity against Escherichia coli ATCC 35218 strains 15 1 to 3 assessed as reduction in bacterial growth incubated for 18 to 20 hrs by CLSI based microdilution method", "type": "functional", "conditions": "time 18-20 hrs", "summary_of_the_method": "as §2"}, "Pseudomonas aeruginosa [4]": {"tested_on": "Pseudomonas aeruginosa", "assay": "Antibacterial activity against multidrug resistant Pseudomonas aeruginosa strains 15 1 to 3 assessed as reduction in bacterial growth incubated for 18 to 20 hrs by CLSI based microdilution method", "type": "functional", "conditions": "time 18-20 hrs", "summary_of_the_method": "as §1"}, "[5]": {"target": "hERG (KCNH2) potassium channel (Homo sapiens, UniProt Q12809)", "sequence (Q12809 whole entry)": "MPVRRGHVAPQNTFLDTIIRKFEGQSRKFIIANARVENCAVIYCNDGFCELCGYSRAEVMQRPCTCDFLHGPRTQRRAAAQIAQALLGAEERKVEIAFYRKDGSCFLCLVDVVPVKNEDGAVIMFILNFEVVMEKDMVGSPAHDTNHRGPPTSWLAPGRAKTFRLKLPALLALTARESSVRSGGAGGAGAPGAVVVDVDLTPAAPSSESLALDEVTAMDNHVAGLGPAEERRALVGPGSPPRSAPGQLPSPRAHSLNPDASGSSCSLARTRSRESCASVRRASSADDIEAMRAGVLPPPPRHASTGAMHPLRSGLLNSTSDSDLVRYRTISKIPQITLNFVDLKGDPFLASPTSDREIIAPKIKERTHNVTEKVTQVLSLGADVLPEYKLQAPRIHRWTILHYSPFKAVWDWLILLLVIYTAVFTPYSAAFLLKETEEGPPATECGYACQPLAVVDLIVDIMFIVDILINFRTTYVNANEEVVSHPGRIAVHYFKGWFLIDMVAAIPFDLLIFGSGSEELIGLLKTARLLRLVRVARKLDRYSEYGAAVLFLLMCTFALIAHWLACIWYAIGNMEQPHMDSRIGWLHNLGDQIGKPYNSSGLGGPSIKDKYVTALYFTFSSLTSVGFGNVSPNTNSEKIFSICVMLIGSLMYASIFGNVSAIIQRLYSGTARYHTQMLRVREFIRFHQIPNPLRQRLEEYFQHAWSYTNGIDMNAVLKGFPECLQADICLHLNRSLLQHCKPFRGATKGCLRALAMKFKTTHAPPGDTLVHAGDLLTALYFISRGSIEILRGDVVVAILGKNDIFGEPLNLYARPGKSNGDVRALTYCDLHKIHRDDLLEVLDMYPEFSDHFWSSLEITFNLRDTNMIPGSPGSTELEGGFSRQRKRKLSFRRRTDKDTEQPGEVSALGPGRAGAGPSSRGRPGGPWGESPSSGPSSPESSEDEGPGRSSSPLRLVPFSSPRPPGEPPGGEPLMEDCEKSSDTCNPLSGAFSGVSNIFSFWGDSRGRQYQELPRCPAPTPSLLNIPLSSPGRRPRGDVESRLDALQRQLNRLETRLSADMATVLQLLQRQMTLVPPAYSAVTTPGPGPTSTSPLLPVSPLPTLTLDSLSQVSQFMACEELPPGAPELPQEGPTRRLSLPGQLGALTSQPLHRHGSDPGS", "assay": "Inhibition of hERG potassium channel assessed as maximum inhibition rate at 40 uM at -80 mV holding potential incubated for 120 seconds by whole cell-automated voltage clamp analysis assay relative to control", "type": "toxicity", "conditions": "time 120 sec", "summary_of_the_method": "(§3)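 Automated whole-cell patch clamp, holding potential −80 mV. Voltage protocol applied every 20 s. Baseline set with external solution containing 0.1% DMSO and stabilised 3 min. Compound applied until steady state, at least 3 min, then washout. Maximum tested concentration 40 μM, or 3 μM for cisapride as positive control.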"}, "[6]": {"target": "Voltage-gated inwardly rectifying potassium channel KCNH2 (Homo sapiens, UniProt Q12809)", "sequence (Q12809 whole entry)": "as above", "assay": "Inhibition of hERG potassium channel assessed as […] at -80 mV holding potential incubated for 120 seconds by whole cell-automated voltage clamp analysis assay", "type": "toxicity", "summary_of_the_method": "as §3"}, "Escherichia coli [7]": {"tested_on": "Escherichia coli", "assay": "Antibacterial activity against ESBL-producing multidrug resistant Escherichia coli assessed as reduction in bacterial growth incubated for 18 to 20 hrs by CLSI based microdilution method", "type": "functional", "conditions": "time 18-20 hrs", "summary_of_the_method": "as §1"}, "Escherichia coli [8]": {"tested_on": "Escherichia coli", "assay": "Antibacterial activity against multidrug resistant wild type Escherichia coli ATCC BAA-2340 assessed as reduction in bacterial growth incubated for 18 to 20 hrs by CLSI based microdilution method", "type": "functional", "conditions": "time 18-20 hrs", "summary_of_the_method": "as §1"}, "Escherichia coli [9]": {"tested_on": "Escherichia coli", "assay": "Antibacterial activity against multidrug resistant wild type Escherichia coli NCTC 13353 assessed as reduction in bacterial growth incubated for 18 to 20 hrs by CLSI based microdilution method", "type": "functional", "conditions": "time 18-20 hrs", "summary_of_the_method": "as §1"}, "Klebsiella pneumoniae [10]": {"tested_on": "Klebsiella pneumoniae", "assay": "Antibacterial activity against KPC2-producing multidrug resistant Klebsiella pneumoniae assessed as reduction in bacterial growth incubated for 18 to 20 hrs by CLSI based microdilution method", "type": "functional", "conditions": "time 18-20 hrs", "summary_of_the_method": "as §1"}, "Klebsiella pneumoniae [11]": {"tested_on": "Klebsiella pneumoniae", "assay": "Antibacterial activity agains wild type Klebsiella pneumoniae ATCC BAA-1705 assessed as reduction in bacterial growth incubated for 18 to 20 hrs by CLSI based microdilution method", "type": "functional", "conditions": "time 18-20 hrs", "summary_of_the_method": "as §2"}, "Klebsiella pneumoniae [12]": {"tested_on": "Klebsiella pneumoniae", "assay": "Antibacterial activity agains wild type Klebsiella pneumoniae ATCC BAA-2470 assessed as reduction in bacterial growth incubated for 18 to 20 hrs by CLSI based microdilution method", "type": "functional", "conditions": "time 18-20 hrs", "summary_of_the_method": "as §1"}, "Acinetobacter baumannii [13]": {"tested_on": "Acinetobacter baumannii", "assay": "Antibacterial activity agains OXA23-producing multidrug resistant Acinetobacter baumannii assessed as reduction in bacterial growth incubated for 18 to 20 hrs by CLSI based microdilution method", "type": "functional", "conditions": "time 18-20 hrs", "summary_of_the_method": "as §1"}, "Acinetobacter baumannii [14]": {"tested_on": "Acinetobacter baumannii", "assay": "Antibacterial activity against wild type Acinetobacter baumannii NCTC 13304 assessed as reduction in bacterial growth incubated for 18 to 20 hrs by CLSI based microdilution method", "type": "functional", "conditions": "time 18-20 hrs", "summary_of_the_method": "as §1"}, "Pseudomonas aeruginosa [15]": {"tested_on": "Pseudomonas aeruginosa", "assay": "Antibacterial activity against IMP4-producing multidrug resistant Pseudomonas aeruginosa assessed as reduction in bacterial growth incubated for 18 to 20 hrs by CLSI based microdilution method", "type": "functional", "conditions": "time 18-20 hrs", "summary_of_the_method": "as §1"}, "Pseudomonas aeruginosa [16]": {"tested_on": "Pseudomonas aeruginosa", "assay": "Antibacterial activity against wild type Pseudomonas aeruginosa ATCC 27853 assessed as reduction in bacterial growth incubated for 18 to 20 hrs by CLSI based microdilution method", "type": "functional", "conditions": "time 18-20 hrs", "summary_of_the_method": "as §2"}, "[17]": {"assay": "Metabolic stability in rat liver microsome assessed as elimination half life at 0.1 uM in presence of NADPH incubated upto 60 mins by LC-MS/MS analysis", "type": "ADME", "conditions": "liver microsomes, read-out: beta t1/2", "summary_of_the_method": "(§4)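 Compound at 0.1 μM final, in 0.01% DMSO with 0.005% BSA. Incubated with rat or human liver microsomes at 0.33 mg/mL in 0.1 M Tris-HCl, pH 7.4, with 5 mM MgCl₂ and 1 mM NADPH, at 37 °C. Samples at 0, 7, 17, 30 and 60 min quenched with cold methanol and analysed by LC-MS/MS. Half-life, Cl_int and MF% derived as previously described.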"}, "[18]": {"assay": "Metabolic stability in human liver microsome assessed as elimination half life at 0.1 uM in presence of NADPH incubated upto 60 mins by LC-MS/MS analysis", "type": "ADME", "conditions": "liver microsomes, read-out: beta t1/2", "summary_of_the_method": "as §4"}, "[19]": {"assay": "Metabolic stability in rat liver microsome assessed as intrinsic clearance at 0.1 uM in presence of NADPH incubated upto 60 mins by LC-MS/MS analysis", "type": "ADME", "conditions": "microsomes, 1 h", "summary_of_the_method": "as §4"}, "[20]": {"assay": "Metabolic stability in human liver microsome assessed as intrinsic clearance at 0.1 uM in presence of NADPH incubated upto 60 mins by LC-MS/MS analysis", "type": "ADME", "conditions": "microsomes, 1 h", "summary_of_the_method": "as §4"}, "[21]": {"assay": "Metabolic stability in rat liver microsome assessed as metabolic bioavailability at 0.1 uM in presence of NADPH incubated upto 60 mins by LC-MS/MS analysis", "type": "ADME", "conditions": "liver microsomes", "summary_of_the_method": "as §4"}, "[22]": {"assay": "Metabolic stability in human liver microsome assessed as metabolic bioavailability at 0.1 uM in presence of NADPH incubated upto 60 mins by LC-MS/MS analysis", "type": "ADME", "conditions": "liver microsomes", "summary_of_the_method": "as §4"}}, "data": [{"compound": "CNc1cc(F)cc2c1[nH]c1nc(Oc3cnc(C)nc3)nc(N3CC(=C(Cl)CN)C3)c12", "values": [{"measurement": "MIC", "setting": "Staphylococcus aureus", "result": "< 8", "unit": "ng/mL"}, {"measurement": "MIC", "setting": "[1]", "result": "< 8", "unit": "ng/mL"}, {"measurement": "MIC", "setting": "Escherichia coli [2]", "result": 1, "unit": "µg/mL"}, {"measurement": "MIC", "setting": "Escherichia coli [3]", "result": 0.25, "unit": "µg/mL"}, {"measurement": "MIC", "setting": "Pseudomonas aeruginosa [4]", "result": 8, "unit": "µg/mL"}, {"measurement": "inhibition at 2 min, 40 µM", "setting": "[5]", "result": 34.3, "unit": "%"}, {"measurement": "IC50", "setting": "[6]", "result": "> 40", "unit": "µM"}]}, {"compound": "CCC(CN)=C1CN(c2nc(Oc3cnc(C4CC4)nc3)nc3[nH]c4c(NC)cc(F)cc4c23)C1", "values": [{"measurement": "MIC", "setting": "Staphylococcus aureus", "result": "< 8", "unit": "ng/mL"}, {"measurement": "MIC", "setting": "[1]", "result": "< 8", "unit": "ng/mL"}, {"measurement": "MIC", "setting": "Escherichia coli [2]", "result": 0.03, "unit": "µg/mL"}, {"measurement": "MIC", "setting": "Escherichia coli [3]", "result": 0.015, "unit": "µg/mL"}, {"measurement": "MIC", "setting": "Pseudomonas aeruginosa [4]", "result": 0.5, "unit": "µg/mL"}, {"measurement": "inhibition at 2 min, 40 µM", "setting": "[5]", "result": 62, "unit": "%"}, {"measurement": "IC50", "setting": "[6]", "result": 23.4, "unit": "µM"}]}, {"compound": "[2H]C([2H])([2H])Nc1cc(F)cc2c1[nH]c1nc(Oc3cnc(C(C)O)nc3)nc(N3CC(=C(CC)CN)C3)c12", "note": "(stereo not given)", "values": [{"measurement": "MIC", "setting": "Escherichia coli [7]", "result": 4, "unit": "µg/mL"}, {"measurement": "MIC", "setting": "Escherichia coli [8]", "result": 2, "unit": "µg/mL"}, {"measurement": "MIC", "setting": "Escherichia coli [9]", "result": 1, "unit": "µg/mL"}, {"measurement": "MIC", "setting": "Klebsiella pneumoniae [10]", "result": 4, "unit": "µg/mL"}, {"measurement": "MIC", "setting": "Klebsiella pneumoniae [11]", "result": 8, "unit": "µg/mL"}, {"measurement": "MIC", "setting": "Klebsiella pneumoniae [12]", "result": 8, "unit": "µg/mL"}, {"measurement": "MIC", "setting": "Acinetobacter baumannii [13]", "result": 2, "unit": "µg/mL"}, {"measurement": "MIC", "setting": "Acinetobacter baumannii [14]", "result": 2, "unit": "µg/mL"}, {"measurement": "MIC", "setting": "Pseudomonas aeruginosa [15]", "result": 16, "unit": "µg/mL"}, {"measurement": "MIC", "setting": "Pseudomonas aeruginosa [16]", "result": 8, "unit": "µg/mL"}]}, {"compound": "CCC(CO)=C1CN(c2nc(Oc3cnc(C)nc3)nc3[nH]c4c(NC)cc(F)cc4c23)C1", "values": [{"measurement": "MIC", "setting": "Staphylococcus aureus", "result": "< 8", "unit": "ng/mL"}, {"measurement": "MIC", "setting": "[1]", "result": "< 8", "unit": "ng/mL"}, {"measurement": "MIC", "setting": "Escherichia coli [2]", "result": 0.25, "unit": "µg/mL"}, {"measurement": "MIC", "setting": "Escherichia coli [3]", "result": 0.25, "unit": "µg/mL"}, {"measurement": "MIC", "setting": "Pseudomonas aeruginosa [4]", "result": "≥ 64", "unit": "µg/mL"}, {"measurement": "half-life at 0.1 µM", "setting": "[17]", "result": 45.6, "unit": "min"}, {"measurement": "half-life at 0.1 µM", "setting": "[18]", "result": 76, "unit": "min"}, {"measurement": "CLH", "setting": "[19]", "result": 256.1, "unit": "mL/min/g"}, {"measurement": "CLH", "setting": "[20]", "result": 51.4, "unit": "mL/min/g"}, {"measurement": "Fh at 1 h, 0.1 µM", "setting": "[21]", "result": 14.8, "unit": "%"}, {"measurement": "Fh at 1 h, 0.1 µM", "setting": "[22]", "result": 27.6, "unit": "%"}]}, {"compound": "CNc1cc(F)cc2c1[nH]c1nc(Oc3cnc(C)nc3)nc(N3CC(=C(C)CO)C3)c12", "values": [{"measurement": "MIC", "setting": "Staphylococcus aureus", "result": "< 30", "unit": "ng/mL"}, {"measurement": "MIC", "setting": "[1]", "result": "< 30", "unit": "ng/mL"}, {"measurement": "MIC", "setting": "Escherichia coli [2]", "result": "> 64", "unit": "µg/mL"}, {"measurement": "MIC", "setting": "Escherichia coli [3]", "result": 0.25, "unit": "µg/mL"}, {"measurement": "MIC", "setting": "Pseudomonas aeruginosa [4]", "result": "> 64", "unit": "µg/mL"}]}]}
